# Test: Toxicity liver stage against HepG2, at 10uM
# Format: cell-based
# Set-up: test concentration 10 uM, cell line HepG2-A16-CD81EGFP
# Settings: human, HepG2-A16-CD81EGFP cells; read-out: INHIBITION
# Outline: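 Uninfected HepG2-A16-CD81EGFP cells, 3 × 10^3 per well, 1536-well, plated on prespotted compound at 10 μM final, parasite-free screening media added to match infected plates; puromycin 10 μM positive, DMSO 0.5% negative; run in parallel with 48 h PbLuc assay at 37 °C, 5% CO2; viability by CellTiter-Glo luminescence, normalized to controls.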
row,Structure (SMILES),cytotoxicity at 10 µM [%]
1,O=c1c2c(ncn1CCO)nc1n2CCC1,-11.3
2,COCCN(CC1CCCN(C2Cc3ccccc3C2)C1)C(=O)CSC (configuration not stated),-1.66
3,Cc1ccccc1C(O)c1ccncc1 (configuration not stated),-4.84
4,Cc1ccc(-c2noc(C(C)NS(C)(=O)=O)n2)cc1 (configuration not stated),-9.24
5,CC(C)CCNC(=O)c1ccc2c(=O)n(-c3ccccc3)cnc2c1,-4.65
6,Cn1cc(NC(=O)CNC(=O)N2CCN(c3cccc(Cl)c3)CC2)cn1,2.93
7,O=C(COc1coc(CN2CCOCC2)cc1=O)Nc1ccc(Cl)cc1,-6.51
8,Cc1ccc(C)c(C(=O)NCC(c2cccn2C)N2CCCCCC2)c1 (configuration not stated),5.64
9,O=C(NCC(F)(F)F)C1CN(C(=O)c2cnccn2)C1,2.24
10,CO[C@H]1CCN(c2ccc(C)nn2)[C@H]1Cc1cnn(C)c1,-12.7
11,CCOCCCNC(=O)c1nn(CC)cc1Br,1.77
12,Cc1nc(NCc2cccnc2)c2c(n1)c(C)nn2C,-3.42
13,CN(C)c1ccc(C2CCN(c3cnccn3)CC2)nc1,-11.2
14,O=C(c1cc(C2CC2)on1)N1C[C@H]2CC[C@](O)(c3ccc(F)cc3)[C@H]2C1,3.94
15,Cn1c(=O)[nH]c(=O)c2c1nc1n2CC(c2ccc(Br)cc2)O1 (configuration not stated),-1.41
16,CC(C)(C)NC(=O)N1CCC(NC(=O)Cc2cccnc2)CC1,0.355
17,Cc1ccc(C(=O)NS(=O)(=O)Cc2ccccc2)cc1S(C)(=O)=O,3.09
18,CS(=O)(=O)c1cc(NC(=O)COc2ccccc2F)cc(C(=O)O)c1,-9.24
19,COc1ccc(C(O)CNC(=O)Cn2ccc(=O)n(C)c2=O)cc1 (configuration not stated),6.45
20,CCOc1cc(CNc2cc(-c3nc(C)no3)ccn2)ccc1OC,1.74
21,CC(NC(=O)CSCC(N)=O)c1ccc(Oc2ccccc2)cc1 (configuration not stated),2.98

row,Structure (SMILES),cytotoxicity at 10 µM [%]
1,Cc1cc(C(=O)NCC(O)c2ccc(Cl)s2)c(C)o1 (configuration not stated),-6.82
2,O=C(Cc1ccccc1Br)NCC(=O)Nc1cn[nH]c1,7.44
3,CC(C(=O)NCc1ccco1)N1CCN(Cc2nccn2C)CC1 (configuration not stated),7.73
4,CN(Cc1ccc(C(N)=O)cc1)c1ccc(C(F)(F)F)cn1,7.98
5,CCc1nc2n(n1)CC(Nc1ccnc(-c3ccccc3)n1)CC2 (configuration not stated),-11.7
6,CC(O)(CNS(=O)(=O)Cc1ccon1)c1ccsc1 (configuration not stated),2.76
7,CC(C)c1nnc(NC(=O)N2CCN(C)CC2c2ccccc2)s1 (configuration not stated),-11.6
8,O=C(Nc1cccn(CC(F)(F)F)c1=O)c1ccc(F)cc1,14.3
9,CCn1c(C)cc(-c2csc(Cn3ccc(=O)[nH]c3=O)n2)c1C,10.2
10,N#CC(NC(=O)CCC1CCC1)c1cnn(-c2ccccc2)c1 (configuration not stated),-2.65
11,COCC(O)CN(C)C(=O)NC1CCN(S(C)(=O)=O)CC1 (configuration not stated),-0.778
12,CC(=O)c1cccc(NC(=O)CN2CCCCC2C2OCCO2)c1 (configuration not stated),-10.5
13,O=C(C1SCCc2sccc21)N1CCN(CCO)CC1 (configuration not stated),-19.8
14,CCCn1nc2c(cc1=O)CN(Cc1nc(CCOC)no1)CC2,-2.7
15,CSc1ccc(NS(=O)(=O)c2cnn(C)c2)cn1,-4.69
16,CSCCC(=O)N1CCCC1c1ccsc1 (configuration not stated),-20.3
17,CCCc1n[nH]c(C2CN(C(=O)CCCn3cccn3)CCO2)n1 (configuration not stated),-7.87
18,C[C@H]1C[C@H]2CN(C(=O)CC3CC3)CC[C@H]2O1,-67.8
19,Cc1noc(CN2CC=C(c3cnn(C4CCS(=O)(=O)C4)c3)CC2)n1 (configuration not stated),-0.89
20,CN(Cc1cc(C2CC2)on1)C(=O)CN1CC(c2ccccc2)CC1=O (configuration not stated),-6.72
21,CCn1ncnc1CN1CCc2[nH]cnc2C1CCc1ccccc1 (configuration not stated),0.0189

row,Structure (SMILES),cytotoxicity at 10 µM [%]
1,COc1ccccc1N1CCN(C(=O)Cn2nc(C)c(C)c2C)C(C)C1 (configuration not stated),2.96
2,OCCC[C@@H]1CN(c2ncc(Cl)cc2Cl)CC[C@@H]1N1CCOCC1,4.24
3,CC(C)N1CCC(CC(=O)N(C)CC(=O)c2ccc(O)cc2)CC1,5.21
4,O=C1OCCN1CCNCC1(O)CCCN(CCC2CCCCC2)C1=O (configuration not stated),-0.615
5,COc1ccc(OC)c2c(C)cc(N(CCO)CCO)nc12,-114
6,COc1cccc2c1OCC(CNc1cc(N)nc(SC)n1)C2 (configuration not stated),3.37
7,O=C(N1CCCC1)N1CCC(c2nccn2Cc2cscn2)CC1,4.8
8,NC1CCCCN(Cc2ccccc2CS(=O)(=O)c2ccccc2)C1 (configuration not stated),-20.9
9,CCS(=O)(=O)CCNc1nc(C2CCCC2)nc2c1cnn2C,9.35
10,COc1ccc(OCc2nccc(-c3cc(C(=O)O)ccn3)n2)cc1,-4.81
11,CCN1CCCC(c2c(-c3ccccc3)ncn2CC(N)=O)C1 (configuration not stated),-15.4
12,c1cc(CNc2ccc(-c3nc(C4CC4)no3)cn2)no1,1.79
13,Cc1cccc(N2CCN(CC(=O)N3CCCC(N(C)C)CC3)CC2)c1 (configuration not stated),-3.73
14,COCCC1(C(=O)O)CCCN(CC(=O)NCCc2ccccc2)C1 (configuration not stated),2.66
15,CCc1nnc(CN(C)c2nc(C3CCCC3)nc3c2cnn3C)o1,-11.3
16,COc1ccc(CN2CCC(O)CC2)c(OC)c1,-9.18
17,c1ccc(Cc2noc(CN3CCCC3Cn3cccn3)n2)cc1 (configuration not stated),-2.57
18,CCC(O)CN1CCN(C(=O)c2cc3ccccc3n2CC)CC1 (configuration not stated),-0.579
19,Cc1ncc2c(n1)CN(CC(=O)Nc1c(C)nn(C)c1C)CC2,-11.1
20,Cc1nc(CN(C)C2CCN(CC3CCOCC3)C2)no1 (configuration not stated),-4.68
21,CC(=O)N1CCN(C(=O)c2cccc(OCc3cscn3)c2)CC1,-7.57

row,Structure (SMILES),cytotoxicity at 10 µM [%]
1,Cc1cc(C)c(CNC(=O)NCCC2CCCO2)c(=O)[nH]1 (configuration not stated),-6.33
2,CCn1cnnc1CNC(=O)Cc1ccc2c(c1)OCCO2,-3.27
3,CCc1n[nH]c(C2CN(C(=O)c3cnc(C)cn3)CCO2)n1 (configuration not stated),-2.9
4,COC(=O)c1cccn1C1CCN(CCN2C(=O)CCC2=O)CC1,0.207
5,Cc1c(C(=O)N2CCCC(n3cncn3)C2)cnn1C (configuration not stated),-9.84
6,Nc1nc(CN2CCOC(Cn3cccn3)C2)nc2ccccc12 (configuration not stated),-20.4
7,Cc1nn(C)c(Cl)c1CNCc1ccc(OCC(N)=O)cc1,1.08
8,CCc1cccc(NS(=O)(=O)c2cc3c(c(C(=O)O)c2)OCCO3)c1,2.89
9,CC(NC(=O)NCCCN(C)S(C)(=O)=O)c1ccncc1 (configuration not stated),-0.409
10,O=C(CCc1nccs1)N1CCN(c2cccnn2)CC1,-2.84
11,Cc1n[nH]c(C)c1NC(=O)CN1CCn2c(nnc2C(C)C)C1,-1.03
12,O=C(N[C@H]1CN[C@H]2CCCO[C@H]21)c1cscn1,-13.7
13,CCC(=O)N1C[C@@H](C(=O)NC)[C@H](c2ccnc(N3CCCC3)n2)C1,-1.21
14,Cn1cccc1CN1CCC2(CCCN(C(=O)c3cnccn3)C2)C1 (configuration not stated),-6.36
15,c1ccc(Cn2cc3c(n2)C(COCC2CC2)OCC3)nc1 (configuration not stated),-6.63
16,c1cc(CN2CCC3(CC2)COC(COCC2CC2)C3)ccn1 (configuration not stated),-0.443
17,Cc1ccccc1C(=O)N1C[C@@H]2COC[C@]2(COCc2cccnc2)C1,4.44
18,O=C(C1CCOC1)N1CCC2(CC1)COCCN(Cc1ccncc1)C2 (configuration not stated),-86
19,O=C(NC1CCC1)[C@H]1C[C@H]2CN(C(=O)Nc3ccc(F)cc3)C[C@@H]1O2,7.2
